Laboratory results taken from the EternaBench riboswitch data.

Columns and labels:
MS2 coat protein [1] = experiment: apparent Kd, MS2 coat protein; higher = weaker binding; RNA-MaP array; tryptophan 2.4 mM where present; details: designed as: OFF switch for tryptophan
Outline: (§1)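 Each design was made on Illumina sequencing-chip clusters by stalled E. coli RNA polymerase and titrated with SNAP-549-labelled MS2 coat protein from 0.7 or 1.5 nM, doubling to 3 µM, in the absence and then the presence of constant ligand. The buffer was 100 mM Tris-HCl pH 7.5, 80 mM KCl, 4 mM MgCl2, BSA, DTT, yeast tRNA and Tween-20. The apparent Kd is the median of filtered per-cluster fits of binding curves, with green signal normalised to red-channel RNA signal and control-cluster median Fmax.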

MS2 coat protein [2] = experiment: apparent Kd, MS2 coat protein; higher = weaker binding; RNA-MaP array; theophylline 2 mM where present
Outline: as §1

[3] = designed as: OFF switch for theophylline, no ligand
[4] = ligand present: theophylline, designed as: OFF switch for theophylline
[5] = designed as: ON switch for theophylline, no ligand
[6] = ligand present: theophylline, designed as: ON switch for theophylline

## AAUGUGAAGGCGGCCGCCACUGAUAAUAGACAUGAGGAUCACCCAUGUAUAAAUCCUCAAUAAGACAGGACCGGGCCAACUACGU
MS2 coat protein [1]; no ligand
  apparent Kd: 105 nM
MS2 coat protein [1]; ligand present: tryptophan
  apparent Kd: 125 nM

## GAGGAAACUCACAUGAGGAUCACCCAUGUACGAGGACCGGUACGGCCGCCACUCGAAACCAUGGGCGGUUGUACAUGGAAACAUG
MS2 coat protein [1]; no ligand
  apparent Kd: 24.8 nM
MS2 coat protein [1]; ligand present: tryptophan
  apparent Kd: 74.8 nM

## GAUCGACAAAACGUCUAGGAAAACUAGACGCGAGGACCGGUACGGCCGCCACUCGUCCUCACAUGAGGAUCACCCAUGUACGAUC
MS2 coat protein [1]; no ligand
  apparent Kd: 31.5 nM
MS2 coat protein [1]; ligand present: tryptophan
  apparent Kd: 177 nM

## AGAGGUGCAACAGAUACCAGUCUACCGUACCUCAGAGAACAUGAGGAUCACCCAUGUAUAGACCCUUGGCAGCUGAUGUUAUUCA
MS2 coat protein [2]; [3]
  apparent Kd: 22.3 nM
MS2 coat protein [2]; [4]
  apparent Kd: 79 nM

## AGCCCUGUGCUAGAUACCAGCUACAUGAGGAUCACCCAUGUGCGUCAGAAAUGACUGUGUAGCCCUUGGCAGCUACUCGCAUGUA
MS2 coat protein [2]; [3]
  apparent Kd: 14.5 nM
MS2 coat protein [2]; [4]
  apparent Kd: 26 nM

## UCCUCCUCCGCAAGGAGGAGGAGUUGCGAUACCAGCACGGAAACGUGCCCUUGGCAGCGCACAUGAGGAUCACCCAUGUCAUGUU
MS2 coat protein [2]; [3]
  apparent Kd: 18 nM
MS2 coat protein [2]; [4]
  apparent Kd: 24 nM

## GAUAGUUGAUGGGAUACCAGCGUGCACAUGAGGAUCACCCAUGUGGUUCGUGUACGACGGCGCCCUUGGCAGCCCAUAUUGUGUA
MS2 coat protein [2]; [5]
  apparent Kd: 151 nM
MS2 coat protein [2]; [6]
  apparent Kd: 18.9 nM

## AGAUAACAUGGUUUAAUAAGAUAAACUGAUACCAGUGUAUAUAAUCACCCUUGGCAGCAGCAACAUGAGGAUCACCCAUGUAAUA
MS2 coat protein [2]; [5]
  apparent Kd: 17 nM
MS2 coat protein [2]; [6]
  apparent Kd: 21.6 nM

## UGUAACAUGAGGAUCACCCAUGUGCACGAUACCAGCUUAUUGGUAGGCCCUUGGCAGCGUAUUCGGAAGAUGUAUAAUAUAUAUC
MS2 coat protein [2]; [5]
  apparent Kd: 13.4 nM
MS2 coat protein [2]; [6]
  apparent Kd: 13.3 nM

## AAACGUUGCUCAGAUACCAGACAUGAGGAUCACCCAUGUACCAAGGUAACCGAAAGGCAUGUCCCUUGGCAGCUGAGCAACGAAA
MS2 coat protein [2]; [3]
  apparent Kd: 12.8 nM
MS2 coat protein [2]; [4]
  apparent Kd: 262 nM

## AGACAUGAGGAUCACCCAUGUAGUAUGGAUACCAGAUGUAGAUUAGUCCCUUGGCAGCUGUGGUGAAGUGAUGCAUUGCUCCUAG
MS2 coat protein [2]; [3]
  apparent Kd: 23.4 nM
MS2 coat protein [2]; [4]
  apparent Kd: 25.9 nM

## UCUUUCUAUUGUGAUACCAGACGUACAUGAGGAUCACCCAUGUUUCAUUCUUGUUUUAAAGUCCCUUGGCAGCACUAUUUGUUCG
MS2 coat protein [2]; [3]
  apparent Kd: 16.3 nM
MS2 coat protein [2]; [4]
  apparent Kd: 13.2 nM

## AGCGACAUGCGUGAUACCAGCUACAUGAGGAUCACCCAUGUACGUCAGUAAUGACUGUGUAGCCCUUGGCAGCAUAAUGCAUGUC
MS2 coat protein [2]; [3]
  apparent Kd: 34.4 nM
MS2 coat protein [2]; [4]
  apparent Kd: 67.2 nM

## AUAUUACAUGUUAUUAUACGGUAUACUGAUACCAGUGUUUCUAUUCACCCUUGGCAGCAGCAACAUGAGGAUCACCCAUGUAUUA
MS2 coat protein [2]; [5]
  apparent Kd: 16.7 nM
MS2 coat protein [2]; [6]
  apparent Kd: 16.9 nM

## AUGUCGUUGAAUACAGCGGCAUGGUGUGAUACCAGAAUGAUCAAAUUCCCUUGGCAGCAUCACAUGAGGAUCACCCAUGUUAAGG
MS2 coat protein [2]; [5]
  apparent Kd: 38.3 nM
MS2 coat protein [2]; [6]
  apparent Kd: 52 nM

## AGAUGACACAGUGGAUAGCAAGAUGCCGAUACCAGCUAGGAAACUAGCCCUUGGCAGCGGUACAUGAGGAUCACCCAUGUAUCCU
MS2 coat protein [2]; [3]
  apparent Kd: 12.2 nM
MS2 coat protein [2]; [4]
  apparent Kd: 58.7 nM

## AGCCCUGUACUAGAUACCAGCUACAUGAGGAUCACCCAUGUACGAUAAGACUGUCCAUGUAGCCCUUGGCAGCUGCUCGCAUGUA
MS2 coat protein [2]; [3]
  apparent Kd: 30.6 nM
MS2 coat protein [2]; [4]
  apparent Kd: 68.8 nM

## UUCAAAGGGAACGGUGCUGGUGACAGAGAUACCAGCGCGGUAACGCGCCCUUGGCAGCUCAGAACAUGAGGAUCACCCAUGUAAU
MS2 coat protein [2]; [3]
  apparent Kd: 13.6 nM
MS2 coat protein [2]; [4]
  apparent Kd: 50.2 nM

## UGACAUUGCUCAGAUACCAGACAUGAGGAUCACCCAUGUACCAAGGUACGAAAAUAACAUGUCCCUUGGCAGCUGAGCAAUGUCU
MS2 coat protein [2]; [3]
  apparent Kd: 13.6 nM
MS2 coat protein [2]; [4]
  apparent Kd: 251 nM

## AUCGUACCUCAUGAUACCAGCAUGUGAUCAUAACAUGAGGAUCACCCAUGUAAUCAGUGAUGCCCUUGGCAGCGUAGUCGAUACA
MS2 coat protein [2]; [5]
  apparent Kd: 136 nM
MS2 coat protein [2]; [6]
  apparent Kd: 63 nM

## UGUAACAUGAGGAUCACCCAUGUGAGUGAUACCAGACUAGUAUUAGUCCCUUGGCAGCACGCUGGGCGAGUGUAUAGUCUAUGCG
MS2 coat protein [2]; [5]
  apparent Kd: 85.9 nM
MS2 coat protein [2]; [6]
  apparent Kd: 84.9 nM

## AAACGUUGCUGCGAUACCAGACAUGAGGAUCACCCAUGUACCAAGAAAACGUACAUAAAUGUCCCUUGGCAGCGCAGCAACGAAA
MS2 coat protein [2]; [3]
  apparent Kd: 582 nM
MS2 coat protein [2]; [4]
  apparent Kd: 1110 nM

## UAUUUGGUGCGCGAGCGCUGGAUAAUUGAUACCAGUGAAGAAGAGCGCCCUUGGCAGCGAAUCCUAACAUGAGGAUCACCCAUGU
MS2 coat protein [2]; [5]
  apparent Kd: 37 nM
MS2 coat protein [2]; [6]
  apparent Kd: 42.1 nM

## AGCGAUAUGCAUGAUACCAGCUACAUGAGGAUCACCCAUGUGCGUCAGAAAUGACUGUGUAGCCCUUGGCAGCAUAAAGCAUGUA
MS2 coat protein [2]; [3]
  apparent Kd: 45.1 nM
MS2 coat protein [2]; [4]
  apparent Kd: 87.2 nM

## ACAUGAGGAUCACCCAUGUGGCGUCUUGAUACCAGACCCGCACUAGUCCCUUGGCAGCAACUACGUGAGGGUCGCCCAUGUGUAG
MS2 coat protein [2]; [3]
  apparent Kd: 35.9 nM
MS2 coat protein [2]; [4]
  apparent Kd: 46.8 nM

## UAUAUUGUGAUGGAUACCAGCAGAGAAAACGUUUAUCCUAACAUGAGGAUCACCCAUGUAUGCCCUUGGCAGCUGUUGUGGUAUA
MS2 coat protein [2]; [4]
  apparent Kd: 44.4 nM
